This is a sample that favours compounds with a hit; in the whole collection about 3.3% have one here.
E-sel inducer: E-selectin induction on HUVECs | P16581 | HUVEC E-selectin immunofluorescence imaging; normalized: neutral wells 0, TNF-alpha wells 100 | activation, % at 7.58 µM | 0.37% of 260,000 active | AID 686992;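 active means mean E-selectin-positive cell signal at least 10% of the positive control, reached in at least 60% of replicates, without over 20% cell loss; inconclusive means no rule given, readout overlaps actives, possibly toxicity-flagged; inactive means the rest, including those meeting only one limit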
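Test system – human umbilical vein endothelial cells (HUVEC), E-selectin induction · Input – 3,000 HUVEC seeded per well · Buffer or medium – EGM-2, gelatin · Compound dosing – single-point compound dose · Detection – immunofluorescence imaging · Measure – percent E-selectin-positive cells · Controls – TNF-alpha high, DMSO low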
Xi reactivation: X-chromosome reactivation activator. XiGFP mouse fibroblasts, % GFP-positive cells imaging, 3 d; cells co-treated with 5-aza-dC sensitizer; scaled so ellipticine positive control = 100%. activation, % at 7.58 µM. 0.055% of 360,000 active. AID 743238;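 active means mean normalized replicate activation at least 10% and every replicate at or above 10%; inconclusive means only one of the two criteria met; inactive means mean below 10% and not all replicates reach 10%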;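 further: 0% = median of on-plate neutral control wells and 100% = ellipticine 6 µM median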
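material = 68-5-11 XiGFP fibroblast line | medium = DMEM plus 5-aza-dC sensitizer | schedule = 3 days compound exposure | benchmarks = positive control ellipticine, 6 µM final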
FGF22 binding: FGF22 (human) thermal shift binding; Q9HCT0; recombinant FGF22 thermal shift, SYPRO orange fluorescence; percent of sucrose octasulfate shift, DMSO zero; activity (Tm shift, normalised), % at 9.99 µM; 1.5% of 340,000 active; AID 651658;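 active means mean Tm shift, scaled 0 neutral to 100 positive control, at about 1.3% or above, every replicate too, limit read from the data; inconclusive means no clear call, values can overlap the other calls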
Target sequence (Q9HCT0 whole entry, looked up): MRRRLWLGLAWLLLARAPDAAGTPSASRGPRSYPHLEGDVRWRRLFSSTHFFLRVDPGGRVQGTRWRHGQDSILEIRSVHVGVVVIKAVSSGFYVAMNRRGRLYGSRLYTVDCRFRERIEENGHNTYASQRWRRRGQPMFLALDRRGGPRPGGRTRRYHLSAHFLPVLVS
DENV2 CPE rescue: inhibitors of DENV2 cytopathic effect; AID 651640; DENV2-infected cells, cytopathic effect rescue, plate reader; 1.7% of 350,000 active; CPE inhibition, % at 9.99 µM; in the data active means CPE inhibition above about 20%, passing the limit was not always enough; inconclusive means no clear call, values can overlap the other calls; tested in BHK-21 cells;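 further: 0% = median of neutral control wells and 100% = median of positive control wells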
PglD DTNB: blocks C. jejuni PglD acetyltransferase activity. purified PglD enzyme, DTNB colorimetric CoA detection. inhibition, % at 12.5 µM. 0.098% of 360,000 active; in the data active means inhibition above about 16%, passing the limit was not always enough; inconclusive means no clear call, values can overlap the other calls
Statin myotox sup: suppressors of simvastatin-induced myotoxicity in C2C12 myotubes | ATP luminescence, 48 h; scaled: DMSO 0, geranylgeraniol control 100 | rescue of ATP level, % at 7.49 µM | 0.78% of 330,000 active | AID 602340;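 active means mean ATP rescue above about 67%, or every replicate alone reaching that limit, limit read from the data, passing the limit was not always enough; inconclusive means no clear call, values can overlap the other calls; inactive means mean under the limit and some replicate under it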;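 further: myotubes were challenged with 10 µM simvastatin during compound exposure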
Active calls of the source: *.

What do the screens show for `C[C@@H]1CCCCO[C@@H](CN(C)C(=O)Cc2ccccc2)[C@@H](C)CN([C@H](C)CO)C(=O)c2cc(NS(=O)(=O)c3ccc(Cl)cc3)ccc2O1`?
E-sel inducer: 0; Xi reactivation: 0; FGF22 binding: 0; DENV2 CPE rescue: 25*; PglD DTNB: -1

What do the screens show for `Cc1ccc(Cc2nnc3n(-c4ccccc4)nc(C(=O)c4ccccc4)n3c2=O)cc1`?
E-sel inducer: 0; PglD DTNB: -1; Statin myotox sup: 91*

Results for CC(C)COc1nc2ccccc2c(=O)n1OCC(=O)O ?
PglD DTNB: 1; Statin myotox sup: 116*

How did Cc1ccccc1-c1cc(C(=O)NCc2cccc(C(F)(F)F)c2)nn1CC1CC(c2cccc([N+](=O)[O-])c2)=NO1 (stereo not given) do in these assays?
Xi reactivation: 0; FGF22 binding: 0; DENV2 CPE rescue: 49*; PglD DTNB: 2; Statin myotox sup: 28

Results for O=C(NCCOC(=O)c1ccncc1)c1ccccc1 ?
PglD DTNB: 2; Statin myotox sup: 87*

How did C[C@H](CO)N1C[C@H](C)[C@@H](CN(C)C)Oc2ccc(NS(=O)(=O)c3ccc(Cl)cc3)cc2CC1=O do in these assays?
Xi reactivation: -1; FGF22 binding: 0; DENV2 CPE rescue: 6; PglD DTNB: 2; Statin myotox sup: 3

How did Nc1ccc2oc(-c3cccc4ccccc34)nc2c1 do in these assays?
PglD DTNB: -3; Statin myotox sup: 89*

Results for CN(C)C(CNC(=O)c1ccco1)c1cccs1 (stereo not given) ?
Xi reactivation: 0; FGF22 binding: 0; DENV2 CPE rescue: inconclusive; PglD DTNB: 1; Statin myotox sup: -4

Results for Cc1noc(C)c1NC(=O)Nc1cccc2c1O[C@H](CN(C)S(=O)(=O)c1ccccc1)[C@H](C)CN([C@@H](C)CO)C2=O ?
E-sel inducer: 0; Xi reactivation: -1; Statin myotox sup: 7

What do the screens show for `COc1ccc(NC(=O)Nc2ccc3c(c2)CC(=O)N([C@H](C)CO)C[C@@H](C)[C@H](CN(C)Cc2ccc(C(=O)O)cc2)O3)cc1`?
E-sel inducer: -1; Xi reactivation: 0; FGF22 binding: 0; DENV2 CPE rescue: 3; PglD DTNB: 1; Statin myotox sup: 1

How did Cc1nn(C)cc1NC(=O)C[C@H]1CC[C@H]2[C@@H](COc3ccc(NC(=O)Nc4cccc(Cl)c4)cc3C(=O)N2C)O1 do in these assays?
E-sel inducer: 0; Xi reactivation: 1; FGF22 binding: 0; DENV2 CPE rescue: -8; PglD DTNB: 0; Statin myotox sup: -9

How did CCCNC(=O)C[C@@H]1CC[C@@H]2[C@H](COC[C@@H](O)CN2C(=O)c2ccccn2)O1 do in these assays?
E-sel inducer: 0; Xi reactivation: 0; FGF22 binding: 0; DENV2 CPE rescue: -4; PglD DTNB: -1; Statin myotox sup: -16

Results for O=C(Nc1ccccc1C(=O)NC1CCCCC1)c1ccccc1 ?
E-sel inducer: 0; Xi reactivation: 0; FGF22 binding: 0; DENV2 CPE rescue: 3; PglD DTNB: -2; Statin myotox sup: -20

How did CCN(CC)S(=O)(=O)c1ccc2oc(C(=O)NC3CCCc4ccccc43)c(C)c2c1 (stereo not given) do in these assays?
FGF22 binding: 0; PglD DTNB: -4; Statin myotox sup: -4

Results for CC(C(=O)N1CCCc2ccccc21)N1C(=O)c2ccccc2C1=O (stereo not given) ?
PglD DTNB: 2; Statin myotox sup: 109*

How did O=C(C[C@@H]1CC[C@H]2[C@@H](COC[C@@H](O)CN2C(=O)c2ccccc2)O1)Nc1ccc(-c2ccccc2)cc1 do in these assays?
E-sel inducer: 1; Xi reactivation: 0; DENV2 CPE rescue: 48*; PglD DTNB: 1; Statin myotox sup: -41

Compound activity deposited in PubChem BioAssay by Broad Institute.
